# miR122 inh: miR-122 Renilla sensor signal increase in Huh7, primary screen, miR-122 inhibitor project, cell-based, single point, plate reader; activation (reporter increase), % at 12.5 µM; Huh7 miR-122 Renilla luciferase sensor, 48 h; neutral wells = 0, positive control = 100; actives 0.3% (n = 340,000);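 active = mean replicate activation score at least 90 and every replicate individually at or above 90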;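 also: higher luciferase means less miR-122 activity so hits act as miR-122 inhibitors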
# 697 NFkB inh: inhibitors of PMA/ionomycin-induced NF-kB reporter, 697 cells, primary screen, B-cell NF-kB inhibitor project, cell-based, luminescence, uHTS; 697 B-cell NF-kB luciferase reporter, 16 h; inhibition, % at 4 µM; actives 0.33% (n = 330,000); AID 435022, 2010; in the data active = inhibition above about 35%
# Jurkat NFkB inh: inhibitors of induced NF-kB luciferase reporter, primary screen, TCR NF-kB activation inhibitor project, cell-based, luminescence, uHTS; Jurkat, PMA/ionomycin-induced NF-kB luciferase reporter; inhibition, % at 4 µM; actives 0.53% (n = 330,000); AID 435003, 2010; in the data active = inhibition above about 50%
# FGF22 binding: binders of human FGF22 protein, primary screen, FGF22 synaptogenesis inhibitor project, biophysical, thermal shift, single point | recombinant FGF22 thermal shift, SYPRO orange fluorescence; percent of sucrose octasulfate shift, DMSO zero | activity (Tm shift, normalised), % at 9.99 µM | actives 1.5% (n = 340,000) | AID 651658, 2012 | Fibroblast growth factor 22 (Homo sapiens), Q9HCT0;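 active = mean Tm shift, scaled 0 neutral to 100 positive control, at about 1.3% or above, every replicate too, limit read from the data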
# Target sequence (Q9HCT0 whole entry, looked up): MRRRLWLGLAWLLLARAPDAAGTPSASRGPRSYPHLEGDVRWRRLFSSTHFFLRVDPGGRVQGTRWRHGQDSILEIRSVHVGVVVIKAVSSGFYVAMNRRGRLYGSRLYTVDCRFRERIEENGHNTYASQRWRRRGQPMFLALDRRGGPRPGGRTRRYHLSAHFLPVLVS
# NR2E3 ag-1: NR2E3 agonists in two-hybrid cells, primary screen, cell-based, luminescence, CHO-S, Gal4-NCOR/VP16-NR2E3. Photoreceptor-specific nuclear receptor (Homo sapiens), Q9Y5X4. luciferase. inhibition of corepressor binding, % at 3.98 µM. actives 0.35% (n = 360,000). AID 602229, 2012;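 active = inhibition above the mean of all tested compounds plus 3 SD, cut at about 70% in these data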;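 also: 0% = DMSO with NR2E3 transfected cells and 100% = cells lacking NR2E3 construct; higher means lower luciferase signal from less NR2E3 corepressor binding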
# Target sequence (Q9Y5X4 whole entry, looked up, the tested form may be a part): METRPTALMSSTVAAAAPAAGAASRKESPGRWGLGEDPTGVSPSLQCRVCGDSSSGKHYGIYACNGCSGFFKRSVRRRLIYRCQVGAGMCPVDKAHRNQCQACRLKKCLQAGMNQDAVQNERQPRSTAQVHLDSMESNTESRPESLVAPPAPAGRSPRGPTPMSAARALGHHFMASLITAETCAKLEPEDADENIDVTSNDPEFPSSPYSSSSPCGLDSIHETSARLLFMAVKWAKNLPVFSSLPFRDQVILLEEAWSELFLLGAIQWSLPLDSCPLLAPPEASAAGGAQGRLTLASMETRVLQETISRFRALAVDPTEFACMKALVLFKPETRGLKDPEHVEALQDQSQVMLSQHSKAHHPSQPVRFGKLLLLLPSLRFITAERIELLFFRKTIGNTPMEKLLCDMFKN
# NR2E3 ag-2: inhibitors of NR2E3-RetCOR corepressor binding, primary screen, NR2E3 agonist project, biochemical, TR-FRET, GST-NR2E3, biotin-RetCOR; actives 0.12% (n = 320,000); Photoreceptor-specific nuclear receptor (Homo sapiens), Q9Y5X4; 1536-well; inhibition of corepressor binding, % at 4.78 µM;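 active = percent inhibition above the cutoff of mean plus 3 SD of all tested compounds, set per screening campaign, cut at about 20% in these data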;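 also: 0% = DMSO wells and 100% = biotin wells as full block of FRET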
#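 System: GST-tagged NR2E3 plus biotinylated RetCOR corepressor; Amount: 1.35 nM GST-tagged NR2E3 final; Dosing: single nominal compound dose of 4.8 µM; Schedule: 5 h incubation at 4 °C; Technique: TR-FRET with europium anti-GST and streptavidin-D2, 340 nm excitation; Controls: biotin wells as high control, 0.6% DMSO wells as low control.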
# Jurkat NFkB conf: PMA/ionomycin-induced NF-kB reporter inhibitors, Jurkat retest, confirmation, T-cell NF-kB inhibitor project, cell-based, luminescence, single concentration | shares compounds with Jurkat NFkB inh | Jurkat NF-kB luciferase, 16 h | inhibition, % at 4 µM | actives 27% (n = 2,700);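 active = inhibition reaching about 45% at 4 µM in either replicate, limit read from the data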;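 also: plate controls were PMA/ionomycin stimulated DMSO wells for no effect and unstimulated DMSO wells for full effect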
# * hit, by the source's call; x = no result shown; [ ] = remark or other dose. A selection: hits, their analogues and other compounds. The true share with any hit is near 2.2%.
SMILES,miR122 inh,697 NFkB inh,Jurkat NFkB inh,FGF22 binding,NR2E3 ag-1,NR2E3 ag-2,Jurkat NFkB conf
NC(N)=N/N=C/c1ccc(N(c2ccccc2)c2ccccc2)cc1,x,-8.4,60.8*,-0.5,24.6,1.5,6.9
O=C(Cc1ccccc1)N1CCCCN2[C@H](CO)[C@H](c3ccc(C#CC4(O)CCCC4)cc3)[C@@H]2C1,0.9[16.7 µM],x,x,0.7,x,x,x
Nc1c2c(nc3sc4c(c13)CCCC4)CCCCC2,0.6,-224.1,-174.4,x,-128.8,-1.4,-93.9
CN1/C(=C\C=C\C2=[N+](C)c3ccc4ccccc4c3C2(C)C)C(C)(C)c2ccccc21,x,24.4,99.0*,x,x,-4.0,84.0*
O=C(Cc1ccccn1)N1CCCCN2[C@@H](CO)[C@@H](c3ccc(Br)cc3)[C@@H]2C1,11.3[16.7 µM],x,x,0.5,x,x,x
COC(=O)[C@@H]1[C@@H](CO)[C@@H]2Cn3c(ccc(-c4cccnc4)c3=O)[C@H]1N2S(=O)(=O)c1ccccc1C,x,x,x,0.0,x,x,x
COc1ccc(-c2ccc([C@@H]3[C@H](CO)N4CCCCN(C(=O)Cc5ccccc5)C[C@@H]34)cc2)cc1,-1.8[16.7 µM],x,x,0.5,x,x,x
CC(=O)O[C@@]12CO[C@@H]1C[C@H](O)[C@@]1(C)C(=O)[C@H](O)C3=C(C)[C@@H](OC(=O)[C@H](O)[C@@H](NC(=O)c4ccccc4)c4ccccc4)C[C@@](O)([C@@H](OC(=O)c4ccccc4)C12)C3(C)C (stereo partly drawn),5.3,-29.7,68.4*,0.2,-53.6,1.3,63.7*
CNc1ccc2nc3ccccc3[n+](C)c2c1,-2.9,3.9,81.1*,-0.1,-29.7,-29.5,6.0
CCCC[C@@H](C)C[C@@H](C)C(=O)N(C)[C@@H](CC(C)C)C(=O)N[C@H](C(=O)N(C)[C@H](C(=O)N1C[C@@H](O)C[C@H]1C(=O)N1C(=O)C=C[C@@H]1C)C(C)C)C(C)OC(C)=O (stereo partly drawn),-20.7,1.3,90.6*,x,81.8*,x,93.3*
C=CCn1c(O)c(C(C)=NCCC(c2ccccc2)c2ccccc2)c(=O)[nH]c1=O,x,-4.7,-14.0,x,-21.8,0.1,x
Cc1ccc(C[n+]2c(-c3ccc(C)cc3)cc(-c3ccc(C)cc3)cc2-c2ccc(C)cc2)cc1,3.8,1.0,98.8*,x,99.3*,1.5,67.2*
N#Cc1cccc(-c2ccc([C@H]3[C@H]4CN(C(=O)Cc5ccncc5)CCCCN4[C@H]3CO)cc2)c1,5.8[16.7 µM],x,x,-0.2,x,x,x
O=C(O)[C@H]1[C@H](CO)[C@H]2Cn3c(ccc(-c4ccncc4)c3=O)[C@@H]1N2C(=O)C1CCCCC1,-1.5[16.7 µM],x,x,-0.2,x,x,x
N#Cc1cccc(-c2ccc([C@@H]3[C@H]4CN(C(=O)Cc5ccccc5)CCCCN4[C@H]3CO)cc2)c1,-15.7[16.7 µM],x,x,-0.2,x,x,x
CN(C)C(=O)O/N=C(\N)COc1ccc(C(C)(C)C)cc1,x,-68.3,60.0*,0.2,-41.1,-1.3,-13.3
O=c1oc2ccccc2c(O)c1C(c1ccc([N+](=O)[O-])cc1)c1c(O)c2ccccc2oc1=O,9.9,x,x,x,10.4,x,x
COc1ccc(-[n+]2c(-c3ccccc3)cc(-c3ccc(C)cc3)cc2-c2ccccc2)cc1,-19.0,-25.9,66.1*,0.0,-23.6,5.3,40.7
COc1ccc(/C=N\N=C(N)N)cc1,x,3.7,50.9*,0.5,-32.7,-2.0,16.4
COC(=O)[C@H]1[C@H](CO)[C@H]2Cn3c(ccc(-c4ccccc4)c3=O)[C@@H]1N2S(=O)(=O)c1ccccc1C,-6.2[16.7 µM],x,x,0.0,x,x,x
CC(=O)O[C@H]1C(=O)[C@@]2(C)C([C@H](OC(=O)c3ccccc3)[C@]3(O)C[C@H](OC(=O)[C@H](O)[C@@H](NC(=O)Cc4ccccc4)c4ccccc4)C(C)=C1C3(C)C)[C@]1(OC(C)=O)CO[C@@H]1C[C@@H]2O (stereo partly drawn),-3.7,-1.9,61.7*,0.4,-25.8,-2.6,62.5*
C=C(C=O)C[C@@H]1C[C@H](O)C2OC3C[C@]4(C)OC5/C=C\CC6OC7C(CC=CCC6OC5CCCC4OC3CC2O1)OC1CC2OC3CC(=O)OC3C[C@@H](C)C[C@@]2(C)OC1C[C@@H]7C (stereo partly drawn),x,-143.2,101.0*,x,x,x,98.7*
C[C@H]1CN([C@@H](C)CO)C(=O)CCCn2cc(nn2)CO[C@H]1CN(C)C(=O)Oc1cccc2ccccc12,6.3[16.7 µM],x,x,x,x,x,x
COc1ccccc1CN1[C@H](CO)[C@@H](c2ccccc2)C12CN(C(=O)Cc1ccccc1)C2,x,x,x,-0.1,x,x,x
CC(C)c1oc(=O)cc2c1[C@@H](O)[C@H]1OC(=O)[C@@]3(C)CC[C@@H](O)[C@@]2(C)C13 (stereo partly drawn),x,-19.0,72.1*,0.1,30.2,1.0,59.9*
CC1(C)C[C@H]2C=C(C=O)[C@]3(C=O)C[C@]3(C)[C@H]2C1,-4.5,-153.1,94.4*,0.2,18.1,3.3,52.0*
COc1ccc(C#Cc2ccc([C@H]3[C@H]4CN(C(=O)Cc5ccccc5)CCCCN4[C@H]3CO)cc2)cc1,-4.7[16.7 µM],x,x,-0.1,x,x,x
CCCN1[C@@H]2c3ccc(-c4ccc(F)cc4)c(=O)n3C[C@H]1[C@H](CO)[C@H]2C(=O)OC,-1.5[16.7 µM],x,x,0.1,x,x,x
COc1cc2c(c(OC)c1OC)-c1ccc(O)c(=O)cc1C(NC(C)=O)CC2 (stereo not drawn),96.8*,-211.6,55.2*,-0.1,4.5,-1.1,1.1
O=C(Cc1cccnc1)N1CCCCN2[C@H](CO)[C@H](c3ccc(/C=C/c4ccccc4)cc3)[C@H]2C1,-0.9[16.7 µM],x,x,-0.5,x,x,x

# Screening results: PubChem BioAssay, several laboratories
